Experimental findings from ChEMBL document CHEMBL4411315, “Discovery of Novel Dual Histone Deacetylase and Mammalian Target of Rapamycin Target Inhibitors as a Promising Strategy for Cancer Therapy” (J Med Chem, 2019) are described below.

Assay [1] relates to HCT-116. Description: Antiproliferative activity against human HCT116 cells at 5 uM after 72 hrs by MTT assay relative to control. It is filed as functional. To be noted: HCT-116, 72 h. The method, boiled down: (§1)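 HCT116 cells were grown in DMEM and Ramos cells in RPMI 1640, each with 10% FBS and penicillin/streptomycin, at 37 °C in 5% CO2. Log-phase cells were seeded at 10000-15000 per well and dosed after 24 h at 5 or 0.5 μM for 72 h. MTT was added for 1-3 h, followed by 20% SDS overnight, and A570 was read. Percent inhibition is relative to untreated control, as the mean of at least two experiments.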

Assay [2] addresses PI3-kinase p110-alpha/p85-alpha (Homo sapiens) (UniProt P27986+P42336). Description: Inhibition of recombinant human full length N-terminal His-tagged/untagged p110alpha/p85alpha expressed in baculovirus expression system at 500 nM using PIP2 as substrate after 1 hr by Kinase-Glo reagent-based assay relative to control. On the technique in general: Kinase-Glo measures the ATP left after a reaction by luminescence.

Assay [3] relates to Ramos. Description: Antiproliferative activity against human Ramos cells at 5 uM after 72 hrs by MTT assay relative to control. It is filed as functional. The method, boiled down: as §1
Assay [4] deals with Serine/threonine-protein kinase mTOR (Homo sapiens, UniProt P42345). In words: Inhibition of recombinant N-terminal FLAG-tagged human mTOR (1362 to end residues) at 500 nM using ULight-4E-BP1 (Thr37/46) peptide as substrate after 1 hr by fluorescence assay relative to control.
For assay [5], the system named is HCT-116. Description: Antiproliferative activity against human HCT116 cells at 0.5 uM after 72 hrs by MTT assay relative to control. It is filed as functional. The following applies: HCT-116, 72 h. The method, boiled down:
as §1
For orientation: Tetrazolium assays rely on reduction of a dye to a coloured formazan, in cell work by metabolically active cells.

The subject of assay [6] is Ramos. In words: Antiproliferative activity against human Ramos cells at 0.5 uM after 72 hrs by MTT assay relative to control. The assay is classed as functional. The method, boiled down: as §1
The subject of assay [7] is MM1.S. Description: Antiproliferative activity against human MM1S cells after 72 hrs by MTT assay. The assay is classed as functional, cell-based.
Assay [8] has as its system MCF7. Description: Antiproliferative activity against human MCF7 cells after 72 hrs by MTT assay. It is filed as functional, cell-based. The following applies: MCF7, 72 h.
The subject of assay [9] is Raji. Description: Antiproliferative activity against human Raji cells after 72 hrs by MTT assay. It is filed as functional, cell-based. The method, boiled down: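 Log-phase cells were plated at 10000-15000 per well and exposed to serial concentrations after 24 h for 72 h. Read-out was MTT for 1-3 h, then 20% SDS overnight and absorbance at 570 nm. IC50 was calculated from growth versus untreated control, as mean ± SEM of at least three independent experiments.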

For assay [10], the system named is HCT-116. In words: Antiproliferative activity against human HCT116 cells after 72 hrs by MTT assay. It is filed as functional, cell-based. To be noted: HCT-116, 72 h.
For assay [11], the system named is OCI-AML2. In words: Antiproliferative activity against human OCI-AML2 cells after 72 hrs by MTT assay. It is filed as functional, cell-based. The following applies: OCI-AML2, 72 h.
Assay [12] concerns MV4-11. In words: Antiproliferative activity against human MV4-11 cells after 72 hrs by MTT assay. The assay is classed as functional, cell-based. To be noted: MV4-11, 72 h.
Assay [13] relates to OCI-AML-3. In words: Antiproliferative activity against human OCI-AML3 cells after 72 hrs by MTT assay. It is filed as functional, cell-based. The following applies: OCI-AML-3, 72 h.

Some results are limits rather than exact numbers.

In general, inhibition refers to the drop in the measured response relative to a control, in per cent. Take `CN1CCN(c2nc(N3CCOCC3)c3cnn(CCCCCC(=O)NO)c3n2)CC1`: the inhibition at 5 µM in assay [1] turned out to be 56.9%; in [3], 99.5%. In addition, the inhibition is 1.5% in assay [2] and -1.7% in [4]. The results for the inhibition at 0.5 µM in assay [5] and in assay [6] were 10.2% and 91.2%, respectively.
One may read the IC50 as the concentration that inhibits the measured activity by half. Read a high IC50 as weaker potency. Consider `O=C(CCCCCCn1ncc2c(N3CCOCC3)nc(N3CCOCC3)nc21)NO`, for which the IC50 amounted to 192 nM in assay [7], 372 nM in assay [8], 159 nM in assay [9] and 89.9 nM in [10]. The inhibition at 5 µM in [1] worked out at 95.2%; in assay [3], 97.4%. Besides, the inhibition amounted to 4.5% in assay [2] and 2.2% in assay [4]. For the same compound, the results for the inhibition at 0.5 µM in assay [5] and in assay [6] were 92.9% and 91%, respectively.
As for `COc1cccc(NC(=O)Nc2ccc(-c3nc(N4CCOCC4)c4cnn(CCCCCCC(=O)NO)c4n3)cc2)c1`, the IC50 in [7] is 464 nM; in assay [9], 247 nM; in assay [10] it was > 500 nM.
`O=C(CCCCCCn1ncc2c(N3CCOCC3)nc(-c3cccnc3)nc21)NO`: the IC50 in assay [7] is > 500 nM; in [8], > 500 nM; in assay [9], > 500 nM; in assay [10], 296 nM. In addition, the inhibition in [2] is -0.1%; in [4], 17%.
For `CCCCNC(=O)Nc1ccc(-c2nc(N3CCOCC3)c3cnn(CCCCCCC(=O)NO)c3n2)cc1`, the IC50 in [7] was determined as 15.3 nM; in assay [11] it was 9.71 nM; in assay [12], 18.3 nM; in assay [9], 19.1 nM; in assay [10] it was 33.9 nM; in assay [13] it was 8.79 nM.
With `CCCNC(=O)Nc1ccc(-c2nc(N3CCOCC3)c3cnn(CCCCCCC(=O)NO)c3n2)cc1`, the IC50 stood at 83.4 nM in assay [7], 42.5 nM in assay [9] and 104 nM in assay [10].
On to `CCNC(=O)Nc1ccc(-c2nc(N3CCOCC3)c3cnn(CCCCCCC(=O)NO)c3n2)cc1`, for which the IC50 in assay [7] was 11.8 nM; in assay [11] it was 18.4 nM; in [12], 10.4 nM; in assay [9], 19.7 nM; in assay [10], 61.9 nM; in assay [13] it was 16.3 nM.
Take `Nc1ccc(-c2nc(N3CCOCC3)c3cnn(CCCCCCC(=O)NO)c3n2)cn1`: the IC50 in assay [7] came to 8.4 nM; in assay [8] it was 163 nM; in assay [9], 7.1 nM; in [10], 61.3 nM. Moreover, the inhibition in [2] is 1.9%; in assay [4], 35%.
As to `O=C(CCCCCCn1ncc2c(N3CCOCC3)nc(-c3ccoc3)nc21)NO`, the IC50 was 15.6 nM in [7], 156 nM in [8], 7.7 nM in assay [9] and 34.9 nM in assay [10]. In addition, the inhibition was 8.4% in [2] and 35% in [4].
In the case of `Cc1ccc(NC(=O)Nc2ccc(-c3nc(N4CCOCC4)c4cnn(CCCCCCC(=O)NO)c4n3)cc2)cc1`, the results for the IC50 in assay [7], in assay [9] and in assay [10] were 24.7 nM, 22.1 nM and 26.1 nM, respectively.
With `O=C(CCCCCCn1ncc2c(N3CCOCC3)nc(-c3ccsc3)nc21)NO`, the IC50 in assay [7] was determined as 35.6 nM; in assay [8] it was 202 nM; in [9], 14.6 nM; in assay [10], 72.8 nM. Moreover, the results for the inhibition in assay [2] and in assay [4] were 9.7% and 55%, respectively.
As for `CN1CCN(c2nc(N3CCOCC3)c3cnn(CCCCCCC(=O)NO)c3n2)CC1`, the inhibition at 5 µM in assay [1] was determined as 80.3%; in assay [3], 99.5%. The inhibition is -6.2% in [2] and -0.4% in [4]. The inhibition at 0.5 µM in assay [5] was found to be 59.9%; in assay [6] it was 90.1%.
As to `O=C(CCCCCCn1ncc2c(N3CCOCC3)nc(-c3ccc(NC(=O)Nc4ncc(Br)cn4)cc3)nc21)NO`, the IC50 amounted to 64.3 nM in [7], 60.8 nM in [9] and 144 nM in assay [10].
For `O=C(/C=C/c1ccc(Cn2ncc3c(N4CCOCC4)nc(N4CCOCC4)nc32)cc1)NO`, the inhibition at 5 µM in [1] was 59.5%; in assay [3] it was 98.2%. Also, the inhibition in assay [2] was -3%; in assay [4], -5.4%. The values for the inhibition at 0.5 µM in [5] and in [6] were 12% and 16.8%, respectively.
Take `O=C(Cn1ncc2c(N3CCOCC3)nc(N3CCOCC3)nc21)NO`: the inhibition at 5 µM in assay [1] stood at 18.1%; in [3], 12.4%. Besides, in assay [2], the inhibition was found to be 5.9%. Further, the inhibition at 0.5 µM in assay [5] was 3.5%; in assay [6], 1.1%.
Regarding `Nc1ncc(-c2nc(N3CCOCC3)c3cnn(CCCCCCC(=O)NO)c3n2)cn1`, the IC50 in assay [7] was 32.6 nM; in assay [8], 221 nM; in [9] it was 31.7 nM; in assay [10], 163 nM. Further, the inhibition was determined as 1.2% in [2] and 40% in [4].
Take `COc1ccc(-c2nc(N3CCOCC3)c3cnn(CCCCCCC(=O)NO)c3n2)cc1`: the IC50 is 354 nM in assay [7], 70.6 nM in [8], 29.3 nM in assay [9] and 38 nM in assay [10]. Besides, the inhibition in [2] is -1%; in [4], 38%.
In the case of `O=C(CCCCCCn1ncc2c(N3CCOCC3)nc(-c3ccc(NC(=O)NCCO)cc3)nc21)NO`, the IC50 in assay [7] amounted to 60.3 nM; in [9], 61.1 nM; in assay [10], 57.2 nM.
With `CC(O)CNC(=O)Nc1ccc(-c2nc(N3CCOCC3)c3cnn(CCCCCCC(=O)NO)c3n2)cc1` (stereo not drawn), the IC50 was determined as 305 nM in [7], 153 nM in assay [9] and 441 nM in assay [10].
Consider `O=C(CCCCn1ncc2c(N3CCOCC3)nc(N3CCOCC3)nc21)NO`, for which the inhibition at 5 µM in assay [1] was determined as 55.8%; in assay [3], 60.2%. Further, the inhibition is 15% in assay [2] and -5.4% in assay [4]. The values for the inhibition at 0.5 µM in [5] and in [6] were 22.6% and 33.3%, respectively.
As for `O=C(CCCCCn1ncc2c(N3CCOCC3)nc(N3CCOCC3)nc21)NO`, the inhibition at 5 µM was 92.1% in [1] and 94.6% in assay [3]. The inhibition in assay [2] is 1%; in assay [4], -4.2%. The inhibition at 0.5 µM in [5] came to 62.4%; in [6], 69.2%.
Take `Cc1cccnc1NC(=O)Nc1ccc(-c2nc(N3CCOCC3)c3cnn(CCCCCCC(=O)NO)c3n2)cc1`: the concentration for half-maximal inhibition (IC50) in assay [7] worked out at 20.2 nM; in assay [9], 19 nM; in [10], 24.6 nM.
For the compound `O=C(CCCn1ncc2c(N3CCOCC3)nc(N3CCOCC3)nc21)NO`, the inhibition at 5 µM in [1] was 30.1%; in [3], 39.6%. In addition, the inhibition was 17% in assay [2] and 21% in assay [4]. The inhibition at 0.5 µM in assay [5] came out at 15.7%; in assay [6], 20.5%.
As to `CS(=O)(=O)c1ccc(-c2nc(N3CCOCC3)c3cnn(CCCCCCC(=O)NO)c3n2)cc1`, the IC50 in [7] is 168 nM; in assay [8], > 500 nM; in assay [9], 111 nM; in [10], 76.5 nM. The inhibition turned out to be 31% in assay [2] and 64% in assay [4].
Turning to `O=C(CCn1ncc2c(N3CCOCC3)nc(N3CCOCC3)nc21)NO`, the inhibition at 5 µM in assay [1] was 22.4%; in assay [3] it was 15.7%. For the same compound, the inhibition in [2] is 11%; in assay [4] it was -5%. For the same compound, the inhibition at 0.5 µM in [5] is 6.3%; in assay [6], 8.5%.
`COc1ccc(-c2nc(N3CCOCC3)c3cnn(CCCCCCC(=O)NO)c3n2)cn1`: the IC50 in [7] was > 500 nM; in assay [8], 372 nM; in assay [9], 44.9 nM; in assay [10], 66.9 nM. Besides, the inhibition in [2] was determined as 3.3%; in assay [4], 58%.
For the compound `O=C(CCCCCCn1ncc2c(N3CCOCC3)nc(-c3cc[nH]c3)nc21)NO`, the IC50 in [7] was determined as 52.3 nM; in assay [8], 180 nM; in [9], 15.3 nM; in assay [10] it was 107 nM. For the same compound, the inhibition in assay [2] is -3.8%; in assay [4] it was 85%.
On to `O=C(CCCCCCCn1ncc2c(N3CCOCC3)nc(N3CCOCC3)nc21)NO`, for which the inhibition at 5 µM amounted to 71.8% in assay [1] and 99.1% in [3]. For the same compound, the inhibition in assay [2] is -1.2%; in assay [4], 4.4%. For the same compound, the values for the inhibition at 0.5 µM in assay [5] and in assay [6] were 13.8% and 26.9%, respectively.
On to `CNC(=O)Nc1ccc(-c2nc(N3CCOCC3)c3cnn(CCCCCCC(=O)NO)c3n2)cc1`, for which the IC50 in assay [7] was 13.4 nM; in [9], 3.5 nM; in assay [10], 51.6 nM.
